Laboratory results published in ChEMBL document CHEMBL4043283, “Discovery and Preclinical Development of IIIM-290, an Orally Active Potent Cyclin-Dependent Kinase Inhibitor” (J Med Chem, 2018).
The source made the active and inactive calls. No cut-off for these calls is given here.

Experiments:
NCI-H522 = assay: Growth inhibition of human NCI-H522 cells after 48 hrs by MTT assay; type: functional; details: NCI-H522, 48 h
Method in brief: (§1)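 Cancer cell lines sourced from the National Cancer Institute (USA). Cells kept in appropriate growth medium at 37 °C, 95% humidity, 5% CO2. Antiproliferation read by tetrazolium (MTT) assay. GI50 values were determined only for compounds selected after an initial single-concentration screen.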

[1] = Intrinsic clearance in dog liver microsomes assessed per mg of protein at 100 uM after 30 mins by LC-MS/MS analysis; type: ADME, Canis lupus familiaris, microsome; details: read-out: CLH
Method in brief: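 Intrinsic clearance obtained from substrate disappearance over time, reported per mg protein (microsomes, S9) or per 10^6 cells (hepatocytes).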

MIA PaCa-2 = assay: Induction of apoptosis in human MIAPaCa2 cells assessed as intracellular vesicle formation after 24 hrs by scanning electron microscopy; type: functional, cell-based
Method in brief: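 Cells exposed to different compound concentrations for 24 h on coverslips, fixed in 2.5% glutaraldehyde in 0.1 M phosphate buffer pH 7.2 (4 °C, 24 h), postfixed in 1% OsO4 4 h, ethanol-dehydrated, critical-point dried with HMDS, gold-coated, imaged at 20 kV.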

HOP-62 = assay: Growth inhibition of human HOP62 cells after 48 hrs by MTT assay; type: functional; details: HOP-62, 48 h; method in brief: as §1
CDK2/Cyclin O = CDK2/Cyclin O (Homo sapiens, UniProt P22674+P24941); assay: Inhibition of CDK2/cyclin O (unknown origin) after 30 mins in presence of [33P]-gamma-ATP by filter binding assay; type: protein-complex assay
[2] = Tmax in BALB/c mouse at 3 mg/kg, po by LC-MS/MS analysis; type: ADME, organism-based; details: in vivo
Lung = assay: Drug uptake in Sprague-Dawley rat lung at 30 mg/kg, po after 8 hrs; type: ADME, organism-based; details: in vivo

CN1CC[C@H](c2c(O)cc(O)c3c(=O)cc(/C=C/c4c(Cl)cccc4Cl)oc23)[C@H](O)C1
GI50 (NCI-H522): 5 µM | microsomal CLint at 100 µM [1]: > 29 µL/min/mg | Activity (MIA PaCa-2): Active | GI50 (HOP-62): 7 µM | IC50 (CDK2/Cyclin O): 0.138 µM | Tmax [2]: 22.2 min | Drug uptake (Lung): Active
